Source: the M2OR odorant receptor database
Where a chain is given by its changes, count along the chain named.

Assays:
Conditions in all cases: stereoisomer not certain
[1] = molecular target: T1, OR6C65 (Homo sapiens) (UniProt A6NJZ3)
T1 sequence (whole entry): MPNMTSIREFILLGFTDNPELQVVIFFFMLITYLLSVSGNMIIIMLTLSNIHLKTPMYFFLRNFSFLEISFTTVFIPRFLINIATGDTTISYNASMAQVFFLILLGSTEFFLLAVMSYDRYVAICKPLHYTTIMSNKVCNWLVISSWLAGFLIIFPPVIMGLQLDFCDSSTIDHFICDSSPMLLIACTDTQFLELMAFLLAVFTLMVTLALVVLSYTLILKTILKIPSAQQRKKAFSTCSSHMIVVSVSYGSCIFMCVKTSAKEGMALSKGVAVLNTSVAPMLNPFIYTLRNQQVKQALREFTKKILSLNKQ
In short: (§1)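 Whether a receptor–molecule pair is responsive (active) rests on the original authors' judgment that its measured signal was statistically different from baseline. Pairs without that judgment are non-responsive (inactive). Sources used varied assay methods, commonly transient luciferase assays in mammalian cell lines.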

[2] = molecular target: T2, OR6C68 (Homo sapiens) (UniProt A6NDL8)
T2 sequence (whole entry): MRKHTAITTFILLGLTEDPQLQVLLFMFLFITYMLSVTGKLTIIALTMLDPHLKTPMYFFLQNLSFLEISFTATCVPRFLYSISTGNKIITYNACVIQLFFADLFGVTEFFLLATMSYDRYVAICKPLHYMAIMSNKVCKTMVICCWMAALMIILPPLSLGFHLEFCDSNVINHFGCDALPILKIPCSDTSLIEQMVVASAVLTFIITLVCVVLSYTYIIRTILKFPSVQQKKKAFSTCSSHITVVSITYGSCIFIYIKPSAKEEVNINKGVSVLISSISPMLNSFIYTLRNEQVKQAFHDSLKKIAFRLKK
In short: as §1

[3] = molecular target: T3, OR6C70 (Homo sapiens) (UniProt A6NIJ9)
T3 sequence (whole entry): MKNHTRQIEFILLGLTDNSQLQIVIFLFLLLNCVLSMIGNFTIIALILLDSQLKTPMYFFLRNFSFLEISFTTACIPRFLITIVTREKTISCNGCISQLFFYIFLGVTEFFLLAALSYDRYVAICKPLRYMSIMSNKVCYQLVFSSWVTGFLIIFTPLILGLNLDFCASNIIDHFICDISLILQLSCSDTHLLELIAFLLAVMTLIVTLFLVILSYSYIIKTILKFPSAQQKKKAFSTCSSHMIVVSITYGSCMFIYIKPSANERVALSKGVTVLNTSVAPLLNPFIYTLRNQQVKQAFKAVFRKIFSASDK
In short: as §1

[4] = molecular target: T4, OR6C74 (Homo sapiens) (UniProt A6NCV1)
T4 sequence (whole entry): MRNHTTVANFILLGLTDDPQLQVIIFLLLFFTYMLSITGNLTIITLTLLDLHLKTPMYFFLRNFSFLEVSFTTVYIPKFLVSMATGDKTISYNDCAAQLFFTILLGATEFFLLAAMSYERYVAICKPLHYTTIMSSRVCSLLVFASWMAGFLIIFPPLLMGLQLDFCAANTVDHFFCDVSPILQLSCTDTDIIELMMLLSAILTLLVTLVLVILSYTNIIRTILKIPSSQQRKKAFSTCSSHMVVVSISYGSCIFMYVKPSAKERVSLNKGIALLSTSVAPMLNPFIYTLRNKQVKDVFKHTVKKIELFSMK
In short: as §1

[5] = molecular target: T5, OR6C75 (Homo sapiens) (UniProt A6NL08)
T5 sequence (whole entry): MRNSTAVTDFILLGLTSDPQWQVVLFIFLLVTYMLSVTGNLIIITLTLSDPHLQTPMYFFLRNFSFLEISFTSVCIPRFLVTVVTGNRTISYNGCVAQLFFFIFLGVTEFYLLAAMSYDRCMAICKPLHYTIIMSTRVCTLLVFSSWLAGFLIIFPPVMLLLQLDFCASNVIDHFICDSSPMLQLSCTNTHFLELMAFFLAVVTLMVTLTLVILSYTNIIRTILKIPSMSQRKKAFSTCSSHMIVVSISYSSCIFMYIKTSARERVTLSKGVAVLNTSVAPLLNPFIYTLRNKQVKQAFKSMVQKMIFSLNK
In short: as §1

[6] = molecular target: T6, OR6C76 (Homo sapiens) (UniProt A6NM76)
T6 sequence (whole entry): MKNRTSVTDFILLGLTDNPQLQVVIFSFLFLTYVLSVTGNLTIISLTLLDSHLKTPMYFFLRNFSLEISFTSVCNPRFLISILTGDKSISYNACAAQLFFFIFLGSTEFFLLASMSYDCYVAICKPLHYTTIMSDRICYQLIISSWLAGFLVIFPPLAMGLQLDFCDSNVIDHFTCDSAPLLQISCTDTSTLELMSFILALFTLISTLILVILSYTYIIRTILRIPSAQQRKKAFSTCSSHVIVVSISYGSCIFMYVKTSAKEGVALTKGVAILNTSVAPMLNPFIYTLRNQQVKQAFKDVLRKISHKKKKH
In short: as §1

[7] = molecular target: T7, OR6F1 (Homo sapiens) (UniProt Q8NGZ6)
T7 sequence (whole entry): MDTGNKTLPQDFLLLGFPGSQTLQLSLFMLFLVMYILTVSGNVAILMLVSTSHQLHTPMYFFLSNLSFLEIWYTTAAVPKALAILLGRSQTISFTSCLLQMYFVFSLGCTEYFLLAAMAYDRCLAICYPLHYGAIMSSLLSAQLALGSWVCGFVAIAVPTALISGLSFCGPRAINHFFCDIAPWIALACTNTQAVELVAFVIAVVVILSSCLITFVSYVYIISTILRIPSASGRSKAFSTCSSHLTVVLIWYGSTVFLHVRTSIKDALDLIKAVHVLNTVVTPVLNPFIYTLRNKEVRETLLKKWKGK
In short: as §1

[8] = molecular target: T8, OR6J1 (Homo sapiens) (UniProt Q8NGC5)
T8 sequence (whole entry): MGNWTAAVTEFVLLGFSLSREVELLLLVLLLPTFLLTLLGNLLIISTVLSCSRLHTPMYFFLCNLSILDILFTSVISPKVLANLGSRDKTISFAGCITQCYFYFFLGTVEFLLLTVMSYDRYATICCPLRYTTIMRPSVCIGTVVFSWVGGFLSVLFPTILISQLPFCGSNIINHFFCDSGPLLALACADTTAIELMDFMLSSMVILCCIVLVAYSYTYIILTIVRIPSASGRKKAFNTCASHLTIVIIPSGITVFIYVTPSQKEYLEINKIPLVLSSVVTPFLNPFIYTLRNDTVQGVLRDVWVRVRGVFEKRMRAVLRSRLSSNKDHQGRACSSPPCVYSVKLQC
In short: as §1

[9] = molecular target: T9, OR6K2 (Homo sapiens) (UniProt Q8NGY2)
T9 sequence (whole entry): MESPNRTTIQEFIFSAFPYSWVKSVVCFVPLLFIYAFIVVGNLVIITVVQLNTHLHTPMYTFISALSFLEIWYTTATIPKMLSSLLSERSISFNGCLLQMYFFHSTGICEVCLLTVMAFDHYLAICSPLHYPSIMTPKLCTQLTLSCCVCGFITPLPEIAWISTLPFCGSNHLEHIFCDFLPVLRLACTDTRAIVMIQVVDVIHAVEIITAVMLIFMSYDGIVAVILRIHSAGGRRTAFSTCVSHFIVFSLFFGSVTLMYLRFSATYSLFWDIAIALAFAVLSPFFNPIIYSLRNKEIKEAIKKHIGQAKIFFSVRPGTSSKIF
In short: as §1

[10] = molecular target: T10, OR6K3 (Homo sapiens) (UniProt Q8NGY3)
T10 sequence (whole entry): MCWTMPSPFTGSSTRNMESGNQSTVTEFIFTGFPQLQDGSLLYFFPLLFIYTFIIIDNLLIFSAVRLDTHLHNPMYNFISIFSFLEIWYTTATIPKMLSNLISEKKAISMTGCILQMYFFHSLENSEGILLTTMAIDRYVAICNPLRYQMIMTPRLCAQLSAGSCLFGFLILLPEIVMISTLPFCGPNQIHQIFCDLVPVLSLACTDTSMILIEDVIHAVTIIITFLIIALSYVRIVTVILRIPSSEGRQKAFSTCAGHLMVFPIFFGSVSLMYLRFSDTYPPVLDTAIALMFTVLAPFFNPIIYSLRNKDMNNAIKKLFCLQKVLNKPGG
In short: as §1

[11] = molecular target: T11, OR6K6 (Homo sapiens) (UniProt Q8NGW6)
T11 sequence (whole entry): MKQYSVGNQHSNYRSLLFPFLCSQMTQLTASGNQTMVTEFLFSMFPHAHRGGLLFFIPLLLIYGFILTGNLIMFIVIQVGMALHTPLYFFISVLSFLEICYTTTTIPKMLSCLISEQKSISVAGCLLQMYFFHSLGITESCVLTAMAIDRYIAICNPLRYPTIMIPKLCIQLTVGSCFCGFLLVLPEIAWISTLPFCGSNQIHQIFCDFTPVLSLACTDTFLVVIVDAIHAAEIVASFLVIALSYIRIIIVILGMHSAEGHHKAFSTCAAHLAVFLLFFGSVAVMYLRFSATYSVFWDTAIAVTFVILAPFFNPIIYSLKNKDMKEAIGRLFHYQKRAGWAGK
In short: as §1

[12] = molecular target: T12, OR6M1 (Homo sapiens) (UniProt Q8NGM8)
T12 sequence (whole entry): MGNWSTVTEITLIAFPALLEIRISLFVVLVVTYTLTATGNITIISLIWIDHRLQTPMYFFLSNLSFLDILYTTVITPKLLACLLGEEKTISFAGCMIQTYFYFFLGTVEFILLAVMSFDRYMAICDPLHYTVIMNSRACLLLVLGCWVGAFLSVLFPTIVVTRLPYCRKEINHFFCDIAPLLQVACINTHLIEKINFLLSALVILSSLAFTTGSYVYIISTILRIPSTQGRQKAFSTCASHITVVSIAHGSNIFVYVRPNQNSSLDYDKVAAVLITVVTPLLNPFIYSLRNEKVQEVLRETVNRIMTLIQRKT
In short: as §1

[13] = molecular target: T13, OR6N1 (Homo sapiens) (UniProt Q8NGY5)
T13 sequence (whole entry): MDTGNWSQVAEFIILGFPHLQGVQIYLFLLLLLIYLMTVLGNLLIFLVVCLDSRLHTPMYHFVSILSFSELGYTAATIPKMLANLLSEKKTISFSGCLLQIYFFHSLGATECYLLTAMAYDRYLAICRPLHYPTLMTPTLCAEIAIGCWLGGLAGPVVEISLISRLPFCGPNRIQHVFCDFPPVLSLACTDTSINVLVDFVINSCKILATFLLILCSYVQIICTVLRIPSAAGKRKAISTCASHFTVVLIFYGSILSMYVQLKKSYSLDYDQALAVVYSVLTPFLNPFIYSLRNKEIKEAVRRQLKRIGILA
In short: as §1

[14] = molecular target: T14, OR6N2 (Homo sapiens) (UniProt Q8NGY6)
T14 sequence (whole entry): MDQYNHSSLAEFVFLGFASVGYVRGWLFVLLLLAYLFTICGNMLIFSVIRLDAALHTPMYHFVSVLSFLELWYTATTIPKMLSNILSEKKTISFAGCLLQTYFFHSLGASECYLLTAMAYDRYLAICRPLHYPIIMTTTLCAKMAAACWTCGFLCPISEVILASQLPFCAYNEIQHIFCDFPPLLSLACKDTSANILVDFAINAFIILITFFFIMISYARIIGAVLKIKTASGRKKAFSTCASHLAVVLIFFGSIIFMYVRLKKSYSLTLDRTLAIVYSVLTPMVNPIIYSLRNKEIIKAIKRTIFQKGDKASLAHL
In short: as §1

[15] = molecular target: T15, OR6P1 (Homo sapiens) (UniProt Q8NGX9)
T15 sequence (whole entry): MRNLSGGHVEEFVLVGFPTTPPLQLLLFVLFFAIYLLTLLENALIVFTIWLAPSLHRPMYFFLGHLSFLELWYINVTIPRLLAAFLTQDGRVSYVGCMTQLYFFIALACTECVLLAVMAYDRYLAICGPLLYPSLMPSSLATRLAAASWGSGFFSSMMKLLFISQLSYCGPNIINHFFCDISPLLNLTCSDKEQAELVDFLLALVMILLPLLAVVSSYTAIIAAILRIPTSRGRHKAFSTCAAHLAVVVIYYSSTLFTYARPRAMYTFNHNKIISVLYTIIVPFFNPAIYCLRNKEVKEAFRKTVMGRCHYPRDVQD
In short: as §1

[16] = molecular target: T16, OR6Q1 (Homo sapiens) (UniProt Q8NGQ2)
T16 sequence (whole entry): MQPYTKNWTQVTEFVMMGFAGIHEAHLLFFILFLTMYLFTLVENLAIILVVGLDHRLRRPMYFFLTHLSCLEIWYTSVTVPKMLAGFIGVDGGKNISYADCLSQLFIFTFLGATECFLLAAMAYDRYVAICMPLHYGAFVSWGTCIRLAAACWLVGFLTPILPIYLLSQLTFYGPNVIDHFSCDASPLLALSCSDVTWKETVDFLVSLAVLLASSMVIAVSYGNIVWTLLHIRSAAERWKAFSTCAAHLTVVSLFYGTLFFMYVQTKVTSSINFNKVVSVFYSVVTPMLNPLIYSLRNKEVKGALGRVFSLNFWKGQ
In short: as §1

[17] = molecular target: T17, OR6J1 (Homo sapiens) (UniProt Q8NGC5); remark: listed apart in the source
T17 sequence (whole entry): T8 sequence (whole entry) with P250S
In short: as §1

[18] = system: T18, OR6K3
T18 sequence (whole entry): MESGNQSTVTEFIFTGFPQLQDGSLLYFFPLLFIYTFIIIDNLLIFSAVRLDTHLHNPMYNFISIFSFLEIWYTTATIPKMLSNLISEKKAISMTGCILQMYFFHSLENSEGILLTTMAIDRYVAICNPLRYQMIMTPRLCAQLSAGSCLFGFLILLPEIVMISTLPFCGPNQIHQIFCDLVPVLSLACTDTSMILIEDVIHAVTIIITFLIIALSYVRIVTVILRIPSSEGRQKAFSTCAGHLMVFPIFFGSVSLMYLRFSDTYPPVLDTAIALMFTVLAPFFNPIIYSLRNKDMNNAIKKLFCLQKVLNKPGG
In short: as §1

[19] = system: T19, OR6M1 R224C
T19 sequence (whole entry): T12 sequence (whole entry) with R224C
In short: as §1

[20] = system: T20, OR6M1 T276K
T20 sequence (whole entry): T12 sequence (whole entry) with T276K
In short: as §1

Measured: odorant receptor agonist call;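 note: active if original authors judged signal statistically different from baseline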

CC(CO)CS (stereo not given)
not listed: [17] | [18] | [19] | [20]
inactive: all other assays above

CC1=C(O)C(=O)OC1C (stereo not given)
not listed: [8] | [10]
inactive: all other assays above

CCCC(S)CCOC(C)=O (stereo not given)
not listed: [8] | [10]
inactive: all other assays above

CCC(S)C(C)CO (stereo not given)
not listed: [17] | [18] | [19] | [20]
inactive: all other assays above

Cc1cnc(C)c(C)n1
not listed: [8] | [10]
inactive: all other assays above

CCC1OC(=O)C(O)=C1C (stereo not given)
not listed: [8] | [10]
inactive: all other assays above

CC1CCCCCCCCCCCCC(=O)C1 (stereo not given)
not listed: [17] | [18] | [19] | [20]
inactive: all other assays above
